Measurements pooled from the literature.
Each line is one published result; the experiments were not run side by side.
Target: Serine/threonine-protein kinase PAK 2 (PAK2, Homo sapiens, UniProt Q13177)

FC(F)(F)Oc1cccc(-c2cnc3ccc(-c4ccncc4)nn23)c1
activity vs control (enzyme activity; inhibitor; radiometric; 1 µM): 95%

CSc1cccnc1N1CCN(Cc2nc3ccccc3[nH]2)CC1
remaining binding (cell-free assay; competition with immobilised ligand; 1 µM): 100%

O=C(Nc1cnn(-c2csc(C(=O)NC3COC3)c2)c1)Nc1c(F)cccc1Cl
remaining activity (enzyme activity; inhibitor; 5 µM): 95.3%

O=C1NC(=O)c2cc(Nc3ccc(F)cc3)c(Nc3ccc(F)cc3)cc21
remaining signal (cell-free assay; 0.5 µM): 98.5%

Nc1ncnc2occ(-c3ccc(NC(=O)Nc4cc(C(F)(F)F)ccc4F)cc3)c12
remaining signal (cell-free assay; inhibitor; 20 µM): 60%

COc1cc2ncnc(Nc3ccc(Oc4ccccc4)c(C)c3C)c2cc1OC
inhibition (enzyme activity; inhibitor; 1 µM): 7%

O=C(CSc1nc2nccnc2c(=O)n1CCc1ccccc1)Nc1nccs1
inhibition (enzyme activity; inhibitor; 10 µM): 1%

Cc1noc([C@H]2C[C@@H](c3ccc(C(F)(F)F)cc3)CN(C(=O)N3CCS(=O)(=O)C3)C2)n1
remaining binding (cell-free assay; competition with immobilised ligand; 1 µM): 87%

O=C1Nc2ccc(Cl)cc2C1=Cc1cc(Cl)c(O)c(Cl)c1
remaining signal (cell-free assay; 0.5 µM): 96.8%

Oc1cccc(-c2nc(N3CCOCC3)c3oc4ncccc4c3n2)c1
remaining activity (enzyme activity; inhibitor; 10 µM): 106%

CN1CC(Oc2cnc(C#N)cc2-c2ccn3nc(NC(=O)C4CC4)cc3c2)C1
inhibition (enzyme activity; inhibitor; 1 µM): -7%

CSc1nc(C)c(-c2ccnc(Nc3ccc(N4CCOCC4)cc3)c2)[nH]1
inhibition (enzyme activity; inhibitor; 10 µM): 1.4%

Cc1cc(NC(=O)c2cccc(S(F)(F)(F)(F)F)c2)cc(-n2ccn3nc(-c4cccnc4)cc23)c1
remaining binding (cell-free assay; competition with immobilised ligand; 1 µM): 100%

CC/C(=N\NC(=O)NCc1cccc(O)c1)c1ccc(O)c(C)c1O
inhibition (enzyme activity; inhibitor; 0.1 µM): 3%

CC(C)(C)c1nc2c(s1)c1nc(N)ncc1c1ccc(NS(=O)(=O)c3c(F)cccc3F)c(F)c12
remaining activity (enzyme activity; inhibitor; radiometric; 1 µM): 102%

Cc1ccc(C(=O)Nc2ccc(CN3CCN(C)CC3)c(C(F)(F)F)c2)cc1C#Cc1cnc2cccnn12
remaining activity (enzyme activity; inhibitor; 23.5 nM): 70%

Cc1c(NC(=O)c2cc(C(N)=O)nc3cc(F)ccc23)c(C(F)(F)F)nn1Cc1ccc(C#N)cc1
remaining binding (cell-free assay; competition with immobilised ligand; 1 µM): 88%

CCOc1cc(-c2nncn2C)ccc1Nc1ncc2cc(C)nc(NCC(C)(C)C)c2n1
inhibition (enzyme activity; inhibitor; FRET; 1 µM): < 15%

CS(=O)(=O)N1CCCC(NC(=O)[C@H](CCC2CCCCC2)NC(=O)c2ccc(CNC(=O)c3cnc4ccccn34)cc2)C1 (some centres unmarked)
remaining binding (cell-free assay; competition with immobilised ligand; 0.1 µM): 93%

CCN(CC)c1ccc(C2=NNC(=O)CC2C)cc1[N+](=O)[O-] (centres unmarked)
remaining activity (enzyme activity; inhibitor; 10 µM): 98%

Cc1ccc(NC(=O)c2ccc(C)c(C(F)(F)F)c2)cc1C#Cc1nn(C2CCC(O)CC2)c2ncnc(N)c12 (centres unmarked)
remaining signal (cell-free assay; 10 µM): 68%

COc1cc(Nc2cnc(C#N)c(O[C@H](C)CN(C)C)n2)ncc1-c1cnn(C)c1
remaining activity (enzyme activity; inhibitor; radiometric; 10 µM): 70%

C#Cc1cccc(Nc2ncnc3cc(OCCOC)c(OCCOC)cc23)c1
remaining signal (cell-free assay; 0.5 µM): 99.1%

CC(C)CC(=O)N1CCc2nc(-c3ccc(Br)cc3)nc(N(C)Cc3ccccc3)c2C1
remaining binding (cell-free assay; competition with immobilised ligand; 0.1 µM): 100%

CNCc1ccc(-c2cc(-c3nc(-c4ccc(S(=O)(=O)C(C)C)cc4)cnc3N)on2)cc1
inhibition (enzyme activity; inhibitor; 0.4 µM): 7%

CCN(CC)CCNC(=O)c1c(C)[nH]c(/C=C2\C(=O)Nc3ccc(F)cc32)c1C
inhibition (enzyme activity; inhibitor; 0.3 µM): -8%

Cc1sc(C(=O)NC2COC2)cc1-n1cc(NC(=O)Nc2c(F)cccc2Cl)cn1
remaining activity (enzyme activity; inhibitor; 10 µM): 106%

Nc1cnc(N2CCc3cc(S(=O)(=O)Nc4c(F)cc(Cl)cc4F)cc(N4CCCC4=O)c32)nc1
remaining binding (cell-free assay; competition with immobilised ligand; 1 µM): 78%

CNc1cccc2cc(C(=O)Nc3ccc(C(=O)O)cc3)c(=O)[nH]c12
inhibition (enzyme activity; inhibitor; 10 µM): 20%

Cc1ccc(Nc2nccc(N(C)c3ccc4c(C)n(C)nc4c3)n2)cc1S(N)(=O)=O
inhibition (enzyme activity; inhibitor; 0.3 µM): 1%

O=C(Nc1cnc(Oc2ccc(F)cc2)nc1)N1CCc2ncccc2[C@@H]1c1ccc(F)cc1
remaining binding (cell-free assay; competition with immobilised ligand; 1 µM): 59%

Clc1ccc(Nc2nnc(Cc3ccncc3)c3ccccc23)cc1
remaining signal (cell-free assay; 0.5 µM): 101%
